Series [1] deals with 72 kDa type IV collagenase (Homo sapiens) (UniProt P08253). The experiment in a line: Inhibition of human MMP2 (Tyr110 to Asp452 residues) expressed in yeast at 50 to 100 uM using Mca-Pro-LeuGly-Leu-Dpa-Ala-Arg-NH2.AcOH as substrate preincubated for 30 mins followed by substrate addition measured after 20 mins by fluorescence assay relative to control. In a few lines:
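Human recombinant MMP-2 (1.16 U/well) or MMP-12 (0.007 U/well) in 50 mM HEPES, 10 mM CaCl2, 0.05% Brij-35, pH 7.5. Enzyme and inhibitor pre-incubated 30 min at 37 °C, then OmniMMP fluorogenic substrate (4 μM) added. Fluorescence rise followed 20 min at ex/em 320/400 nm. Activity relative to no-inhibitor wells, with 200 μM NSA as 0%. Run in triplicate.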

Series [2] is described as follows: Inhibition of bacterial MBP-fused NDM1 expressed in Escherichia coli BL21(DE3) ausing chromacef as substrate preincubated for 20 mins followed by substrate addition measured after 0.3 mins. More on the design: species or system Bacteria. An outline of the steps: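 Preincubated 20 min, then 3 μM substrate (~3×KM) added. A442 followed ~0.3 min at 25 °C. Activity scaled to uninhibited (100%) and no-enzyme (0%) controls, fitted to a Hill-type equation.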

The nature of series [3]: Inhibition of bacterial MBP-fused NDM1 expressed in Escherichia coli BL21(DE3) ausing fluorocillin as substrate preincubated for 20 mins followed by substrate addition measured at 1 sec time interval for 25 mins by fluorescence assay. Also noted: species or system Bacteria. In a few lines:
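NDM-1 pre-incubated 20 min with inhibitor (final 100 μM to 1 nM) in 50 mM HEPES pH 7.0 with 2 mM CHAPS. Reaction started with fluorocillin (final 87 nM, below KM), NDM-1 final 25 pM. Fluorescence read at λex/em 495/525 nm, 10 reads over ~25 min.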

Series [4] has as its target T1, Protein deacetylase HDAC6 (Homo sapiens) (UniProt Q9UBN7).
T1 sequence (whole entry): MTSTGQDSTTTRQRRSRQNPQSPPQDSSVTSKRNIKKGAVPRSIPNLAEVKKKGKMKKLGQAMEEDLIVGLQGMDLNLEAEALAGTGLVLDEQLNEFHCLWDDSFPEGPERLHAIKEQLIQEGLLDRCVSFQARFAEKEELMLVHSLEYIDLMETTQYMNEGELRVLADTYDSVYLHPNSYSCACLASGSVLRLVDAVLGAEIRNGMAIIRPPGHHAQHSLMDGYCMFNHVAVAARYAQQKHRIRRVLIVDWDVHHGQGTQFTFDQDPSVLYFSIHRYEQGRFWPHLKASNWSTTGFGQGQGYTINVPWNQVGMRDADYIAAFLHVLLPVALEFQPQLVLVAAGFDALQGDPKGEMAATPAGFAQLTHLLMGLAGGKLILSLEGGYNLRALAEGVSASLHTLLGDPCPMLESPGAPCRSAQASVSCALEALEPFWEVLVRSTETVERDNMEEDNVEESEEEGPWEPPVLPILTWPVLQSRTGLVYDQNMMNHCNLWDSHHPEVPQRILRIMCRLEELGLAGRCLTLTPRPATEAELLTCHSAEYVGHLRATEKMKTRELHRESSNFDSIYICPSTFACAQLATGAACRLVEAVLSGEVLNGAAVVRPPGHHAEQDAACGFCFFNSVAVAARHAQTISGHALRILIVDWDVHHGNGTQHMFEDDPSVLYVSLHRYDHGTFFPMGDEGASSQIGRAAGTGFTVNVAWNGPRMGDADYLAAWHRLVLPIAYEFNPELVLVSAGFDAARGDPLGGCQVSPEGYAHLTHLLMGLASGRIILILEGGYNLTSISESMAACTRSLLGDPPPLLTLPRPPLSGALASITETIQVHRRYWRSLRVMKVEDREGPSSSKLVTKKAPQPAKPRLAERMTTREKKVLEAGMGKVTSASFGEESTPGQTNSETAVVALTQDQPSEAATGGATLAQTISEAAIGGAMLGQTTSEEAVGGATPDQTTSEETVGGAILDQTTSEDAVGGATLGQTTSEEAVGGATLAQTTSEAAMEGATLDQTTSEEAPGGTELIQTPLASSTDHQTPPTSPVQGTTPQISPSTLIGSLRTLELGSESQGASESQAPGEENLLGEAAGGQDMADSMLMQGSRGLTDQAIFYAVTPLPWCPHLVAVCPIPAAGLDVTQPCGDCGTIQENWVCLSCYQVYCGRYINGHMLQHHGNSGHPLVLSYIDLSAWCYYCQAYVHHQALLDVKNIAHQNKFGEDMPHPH
The experiment in a line: Inhibition of full length human N-terminal GST-tagged HDAC6 expressed in baculovirus infected sf9 cells at 10 uM using HDAC substrate 3 preincubated for 5 mins followed by substrate addition measured after 30 mins by fluorescence assay. In a few lines: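 Inhibitor pre-incubated 5 min, then HDAC substrate 3 (20 μM) added, 30 min at 37 °C. Developer added for 15 min at room temperature; fluorescence read at ex/em 360/460 nm. Activity relative to no-inhibitor wells, with 200 μM SAHA as 0%. Run in triplicate.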

Series [5] addresses Carbonic anhydrase 2 (Homo sapiens) (UniProt P00918). Nature of the series: Inhibition of human carbonic anhydrase 2 at 10 uM using p-nitrophenyl acetate as substrate preincubated for 10 mins followed by substrate addition measured for 15 mins. In a few lines: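 hCAII (100 nM) in 50 mM HEPES pH 8.0 pre-incubated with inhibitor for 10 min at 30 °C. p-Nitrophenyl acetate (500 μM) then added and absorbance at 405 nm followed 15 min. Activity relative to no-inhibitor wells, with 50 μM benzene sulfonamide as 0%. Run in triplicate.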

In series [6] the test system is Bacteria. The experiment in a line: Binding affinity to bacterial CoCoNDM-1 expressed in Escherichia coli BL21(DE3) assessed as CoCoNDM-1-compound ternary complex formation at 1 equiv by 1H […] spectroscopic method.
Series [7] concerns the target Metallo-beta-lactamase type 2 (Klebsiella pneumoniae) (UniProt C7C422). The experiment in a line: Inhibition of NDM1 in Klebsiella pneumoniae isolate Pd1.53 assessed as potentiation of imipenem-induced antibacterial activity by measuring imipenem MIC at 100 mg/L after 18 to 20 hrs by broth microdilution assay (reference value: 8 mg/L). Background: In broth dilution the organism is exposed to a series of concentrations in liquid medium.

Series [8] has as its system Escherichia coli. Nature of the series: Effect on growth of Escherichia coli isolate Ah8.73 at 100 mg/L after 18 to 20 hrs by broth microdilution assay. In a few lines:
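Mueller-Hinton broth microdilution per CLSI, triplicate. blaNDM-1 clinical isolates grown from OD600 0.1 to 0.224 (~1–2 × 10^8 CFU/mL), diluted 3 μL into 4997 μL MH, and 100 μL added to 100 μL of compound (100 mg/L) alone. Incubated 37 °C for 18–20 h, then scored for growth.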

Series [9] relates to HEK293. The experiment in a line: Cytotoxicity against HEK293 cells assessed as change in morphology up to 400 uM after 4 to 24 hrs by microscopic assay. Format: cell-based. The conditions noted are these: human. In a few lines: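 HEK293 cells treated as in the viability assay (4 or 24 h, DMSO vehicle control). Imaged by epifluorescence microscopy at 20X magnification to assess growth and morphology.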

Each structure is given as a SMILES string. Calls of active or inactive are those of the source. The calls are words filed in the database; no cut-off is given here.

Chain of 72 kDa type IV collagenase (Homo sapiens) (P08253 110-660 limits assumed): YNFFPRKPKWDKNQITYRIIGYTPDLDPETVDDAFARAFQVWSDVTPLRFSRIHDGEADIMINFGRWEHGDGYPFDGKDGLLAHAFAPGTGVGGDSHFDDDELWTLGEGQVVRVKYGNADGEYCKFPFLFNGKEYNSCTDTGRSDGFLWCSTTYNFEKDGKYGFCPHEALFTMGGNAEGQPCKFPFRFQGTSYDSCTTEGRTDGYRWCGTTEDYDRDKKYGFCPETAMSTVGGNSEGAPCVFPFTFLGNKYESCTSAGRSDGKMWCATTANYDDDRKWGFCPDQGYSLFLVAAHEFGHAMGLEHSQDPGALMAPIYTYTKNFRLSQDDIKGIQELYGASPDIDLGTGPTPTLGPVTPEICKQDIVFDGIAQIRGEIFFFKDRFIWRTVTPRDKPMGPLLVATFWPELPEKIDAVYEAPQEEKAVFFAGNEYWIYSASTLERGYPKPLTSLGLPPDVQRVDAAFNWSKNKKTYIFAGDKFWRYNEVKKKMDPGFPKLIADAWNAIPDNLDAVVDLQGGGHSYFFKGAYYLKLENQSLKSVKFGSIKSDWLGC
Chain of Metallo-beta-lactamase type 2 (Klebsiella pneumoniae) (C7C422 whole entry): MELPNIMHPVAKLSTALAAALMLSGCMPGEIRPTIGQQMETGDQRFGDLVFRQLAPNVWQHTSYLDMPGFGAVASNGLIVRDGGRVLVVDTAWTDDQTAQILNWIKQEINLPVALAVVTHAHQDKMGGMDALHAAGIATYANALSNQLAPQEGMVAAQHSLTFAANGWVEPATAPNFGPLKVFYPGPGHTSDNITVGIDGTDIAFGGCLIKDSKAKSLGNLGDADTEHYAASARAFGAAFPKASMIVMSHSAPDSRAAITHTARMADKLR

What is called inhibition is the change of the read-out against control, counted positive when it falls. As a reminder, the IC50 is the concentration that inhibits the measured activity by half. Low readings indicate greater potency in that assay, high ones weaker potency in that assay. Regarding `Nc1cccc(-c2cc(C(=O)O)nc(C(=O)O)c2)c1`, the inhibition in series [1] was below 50%. Moreover, the results for the half-maximal inhibitory concentration (IC50) in series [2] and in [3] were 320 nM and 80 nM, respectively. In addition, the inhibition entry in [4] and in series [5] was “inactive” throughout. The result in series [6] was Active. Further, the MIC in [7] amounted to 0.5 µg/mL. Also, the Activity entry in series [8] and in series [9] was “Non-Toxic” each time.

(Values after ChEMBL document CHEMBL4017500 (J Med Chem, 2017).)
